Experimental data taken from publication PMC9017786 (Peptide science (Hoboken, N.J.), 2020).

Test: Transmission electron microscopy of the peptide assemblies
Format: physicochemical
Settings: TEM; after ALP 1 U/mL, 1.0 wt% in PBS buffer pH 7.4, 24 hours, 37 °C
Outline: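 Phosphopeptide (1.0 wt% total, pH 7.4 PBS) was dephosphorylated with alkaline phosphatase (1 U/mL) for 24 h at 37 °C. Samples went onto 400 mesh copper grids coated with continuous carbon film (~35 nm), were stained with uranyl acetate and air-dried, then imaged by TEM. Nanofiber width was measured from the images.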

Diameter (width) of the nanofibers: 7 ± 2 nm
Substance: Nap-wwy [compound 1]
